Experimental data from different studies.
Target: Vascular endothelial growth factor receptor 3 (FLT4, Homo sapiens, UniProt P35916)

| Compound | observed | method | tested at | remaining binding [%] |
| --- | --- | --- | --- | --- |
| O=C(NCC1CCOCC1)c1n[nH]cc1NC(=O)c1c(F)cccc1F | binding | competition with immobilised ligand | 1 µM | 95 |
| N[C@@H]1CCN(c2nccc(-c3cnn4ncccc34)n2)C1 | binding | – | 1 µM | 100 |
| CNC(=O)[C@@H]1CC[C@@H](n2c(-c3ccc4cnccc4c3)nc3ccc(C(=O)NCc4cccc(C(N)=O)c4)cc32)C1 | binding | competition with immobilised ligand | 1 µM | 100 |
| CCc1ccccc1C(=O)Nc1n[nH]c2c(C)c(F)c(C3C(C#N)=C(C)N(C)C(C)=C3C#N)cc12 | cell-free assay | competition with immobilised ligand | 1 µM | 85 |
| COc1cnc(Nc2cccc(S(N)(=O)=O)c2)nc1N1CCN(c2ccccc2)C(=O)C1 | binding | competition with immobilised ligand | 1 µM | 100 |
| FC(F)(F)Oc1cccc(-c2cnc3ccc(-c4ccncc4)nn23)c1 | cell-free assay | competition with immobilised ligand | 5 µM | 84 |
| CNCc1ccccc1-c1csc([C@H](C)Nc2nc(C)nc3cc(OC)c(OC)cc23)c1 | cell-free assay | competition with immobilised ligand | 1 µM | 100 |
| O=C(NCCCN1CCOCC1)c1ccc(Nc2ncc(Cl)c(-c3ccc(Cl)s3)n2)cc1 | binding | competition with immobilised ligand | 1 µM | 0.7 |
| N#Cc1ccc(Nc2ccc3[nH]c(=O)[nH]c3c2)c(Cl)c1 | cell-free assay | competition with immobilised ligand | 1 µM | 100 |
| Nc1ncc2c(n1)-c1c([nH]c3ccc(C#CC4CC4)cc13)CCCC2 | binding | competition with immobilised ligand | 1 µM | 100 |
| O=C(c1ccc(Nc2nccc(-c3cc4ccccc4s3)n2)cc1)N1CCC(N2CCCC2)CC1 | binding | competition with immobilised ligand | 1 µM | 30 |
| COc1ncc2cc3ccccc3nc2c1C#N | cell-free assay | competition with immobilised ligand | 5 µM | 96 |
| F[C@@H]1CCN(c2nccc(-c3cnn4ncccc34)n2)C1 | binding | – | 1 µM | 90 |
| Cc1nc(C2CCN(C(=O)c3ccc(OC(F)(F)F)cc3N)CC2)c2ncc(N3CCN(C)CC3)cc2n1 | cell-free assay | competition with immobilised ligand | 1 µM | 75 |
| c1cnn2ncc(-c3ccnc(N4CCC45COC5)n3)c2c1 | binding | – | 1 µM | 92 |
| C=CC(=O)Nc1cccc(CN2C(=O)N(c3c(Cl)c(OC)cc(OC)c3Cl)Cc3cnc(NCCCCN(CC)CC)nc32)c1 | cell-free assay | competition with immobilised ligand | 10 µM | 0.2 |
| Cc1cnn2ncc(-c3ccnc(N(C)C)n3)c2c1 | binding | – | 1 µM | 100 |
| Cc1cc(C)c(-n2ccn3nc(-c4cccnc4)cc23)cc1NC(=O)c1cc(C#N)cc(S(F)(F)(F)(F)F)c1 | cell-free assay | competition with immobilised ligand | 0.1 µM | 77.6 |
| CN(C)c1nccc(-c2cnn3ncccc23)n1 | binding | – | 1 µM | 100 |
| Nc1c(C(=O)NCc2ccc(C(=O)NCCCC3CCCCC3)cc2)cnn1-c1ccccc1 | cell-free assay | competition with immobilised ligand | 0.1 µM | 100 |
| C[C@H]1CCN(c2nccc(-c3cnn4ncccc34)n2)C1 | binding | – | 1 µM | 100 |
| O=C(NCCCN1CCOCC1)c1ccc(Nc2nccc(-c3cc4ccccc4s3)n2)cc1 | binding | competition with immobilised ligand | 1 µM | 50 |
